Source: PubChem
Only some compounds are listed: those with a hit (about 1.1% of all), similar ones and a draw of the others.
G6PDH CS – L. mesenteroides G6PDH inhibitors, counter-screen for G6PDH-coupled screening assays, biochemical, Leuconostoc mesenteroides enzyme; glucose-6-phosphate dehydrogenase [Leuconostoc mesenteroides]; inhibition, % at 5 µM; AID 1020, 2008; actives 0.12% (n = 200,000); Purified L. mesenteroides G6PDH, diaphorase/resazurin coupled fluorescence, 45 min; in the data active = inhibition above about 50%
PMI act hi M6P – human PMI activators, high substrate, primary screen, biochemical, fluorescence intensity, near-saturating mannose 6-phosphate; Mannose-6-phosphate isomerase (Homo sapiens), P34949; coupled PMI enzyme assay, resazurin fluorescence, 20 min; stronger effect = higher value; 1 = untreated enzyme, 0 = substrate-free blank; activation factor at 20 µM; actives 0.34% (n = 190,000); AID 1216, 2008;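 active = activation factor of 2 or more at 20 µM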
Target sequence (P34949 whole entry, looked up): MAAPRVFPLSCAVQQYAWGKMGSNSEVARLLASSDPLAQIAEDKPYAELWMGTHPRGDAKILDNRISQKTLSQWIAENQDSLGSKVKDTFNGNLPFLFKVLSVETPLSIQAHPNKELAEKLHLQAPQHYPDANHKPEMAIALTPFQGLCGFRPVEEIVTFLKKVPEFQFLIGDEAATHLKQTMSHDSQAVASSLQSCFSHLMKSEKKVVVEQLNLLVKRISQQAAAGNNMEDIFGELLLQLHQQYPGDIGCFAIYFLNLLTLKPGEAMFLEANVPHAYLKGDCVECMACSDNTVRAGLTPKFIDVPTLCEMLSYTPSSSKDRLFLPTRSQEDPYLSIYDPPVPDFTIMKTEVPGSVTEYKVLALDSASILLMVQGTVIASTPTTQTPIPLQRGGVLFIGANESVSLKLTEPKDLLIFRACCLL
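Technique: Diaphorase-driven resazurin-to-resorufin fluorescence, excitation 544, emission 590 nm | Assay system: Human PMI in coupled enzyme assay | Times: Enzyme reaction with compound 20 min at room temperature | Medium: HEPES-buffered pH 7.4 with magnesium and detergent | Reagent: Mannose-6-phosphate 1.0 mM (near-saturating) plus 0.22 mM NADP+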
Diaph inh CS – diaphorase inhibitors and chemical oxidizers, primary screen, counter-screen for diaphorase-coupled primary assays, biochemical, uHTS, resorufin fluorescence; diaphorase resazurin-to-resorufin fluorescence, NADH, 16 min; bacterial (C. kluyveri) enzyme, not human; inhibition, % at 20 µM; actives 0.69% (n = 190,000); AID 1217, 2008;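 active = primary screen inhibition at 20 µM above a set limit, cut at about 50% in these data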
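System: Diaphorase enzyme from Clostridium kluyveri | Amount: Enzyme working solution with 0.14 U/mL diaphorase | Benchmarks: No-NADH positive control and DMSO neutral control | Signal: Fluorescence of resorufin formed from resazurin, Ex 544/Em 590 nm | Schedule: 16-min room-temperature incubation before reading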
PMI activator – activators of human PMI, primary screen, biochemical, fluorescence intensity, near-Km mannose 6-phosphate; purified human PMI, coupled resazurin fluorescence, 20 min; stronger effect = higher value; 1 = vehicle control, 0 substrate-free wells; activation factor at 20 µM; actives 0.005% (n = 190,000); AID 1214, 2008;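 active = activation factor of 2 or more at 20 µM, relative to plate controls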
Diaph act CS – compounds boosting diaphorase resazurin reduction – biochemical, uHTS, resorufin fluorescence, counter-screen for diaphorase-coupled primary assays, primary screen | Diaphorase/resazurin coupled assay, 16 min; stronger effect = higher value; 1 = vehicle wells, 0 = NADH-free wells | activation factor at 20 µM | actives 0.005% (n = 190,000) | AID 1229, 2008;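 active = diaphorase activity raised at least twofold by the compound at 20 µM; inactive = activation factor below 2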
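Material: purified diaphorase enzyme from Clostridium kluyveri / Medium: HEPES pH 7.4 buffer with MgCl2 and Tween 20 / Schedule: enzyme reaction of 16 min at room temperature / Measured by: resorufin fluorescence, excitation 544 nm, emission 590 nm / Evaluation: rise in resorufin formation, marking diaphorase activation or chemical reduction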
Numbers stand for hits.

Screening COc1ccc(CNC(=O)c2c(C)oc3c2C(=O)c2ccccc2C3=O)cc1 returned G6PDH CS 62, PMI act hi M6P inactive, Diaph inh CS inactive, PMI activator inactive and Diaph act CS inactive.
COc1ccc(/C=C/C(=O)NC(=S)NNC(=O)c2cccnc2)cc1 was read as G6PDH CS inactive, PMI act hi M6P inactive, Diaph inh CS 75, PMI activator inactive and Diaph act CS inactive.
CCCN1CCc2c(sc(NC(=S)NC(=O)c3ccccc3)c2C#N)C1 was read as G6PDH CS inactive, PMI act hi M6P 2, Diaph inh CS inactive, PMI activator inactive and Diaph act CS inactive.
S=C1NC2=C(CCCC2=C2SCCCS2)C(c2ccccc2)N1 (centres undefined) was read as G6PDH CS inactive, PMI act hi M6P inactive, Diaph inh CS inactive, PMI activator inactive and Diaph act CS inactive.
Screening O=C(CCN1CCOCC1)NNC(=S)NC(=O)c1ccc(Br)cc1 returned G6PDH CS inactive, PMI act hi M6P inactive, Diaph inh CS 65.7, PMI activator inactive and Diaph act CS inactive.
For Cc1ccc(CSCC(=O)NCc2cccs2)cc1 the results were G6PDH CS inactive, PMI act hi M6P inactive, Diaph inh CS inactive, PMI activator inactive and Diaph act CS inactive.
O=C(O)C/C=C(\NC(=O)OCc1ccccc1)C(=O)OCc1ccccc1 was read as G6PDH CS inactive, PMI act hi M6P 2.6, Diaph inh CS inactive, PMI activator inactive and Diaph act CS inactive.
Cc1ccc(N/N=C/c2ccc(N3CCOCC3)cc2)cc1C was read as G6PDH CS inactive, PMI act hi M6P 2, Diaph inh CS inactive, PMI activator inactive and Diaph act CS inactive.
N#CC(C#N)=C1CCc2ccccc2N1 was read as G6PDH CS inactive, PMI act hi M6P inactive, Diaph inh CS inactive, PMI activator inactive and Diaph act CS inactive.
CN(C)CCn1nnc2c(=O)oc3ccccc3c21 was read as G6PDH CS inactive, PMI act hi M6P inactive, Diaph inh CS inactive, PMI activator inactive and Diaph act CS inactive.
`O=c1c(N2CCCCC2)coc2ccccc12` gave G6PDH CS inactive, PMI act hi M6P 2, Diaph inh CS inactive, PMI activator inactive and Diaph act CS inactive.
Screening O=C(O)c1ccccc1Nc1ccccc1C(=O)O returned G6PDH CS inactive, PMI act hi M6P inactive, Diaph inh CS inactive, PMI activator inactive and Diaph act CS inactive.
`Cc1cc(/C=C2/C(=N)N3C(=NC2=O)SN=C3S(C)(=O)=O)c(C)n1-c1ccc(F)cc1` gave G6PDH CS inactive, PMI act hi M6P inactive, Diaph inh CS inactive, PMI activator inactive and Diaph act CS inactive.
Screening Cc1ccc(C)c(NS(=O)(=O)c2cc(C(N)=O)ccc2C)c1 returned G6PDH CS inactive, PMI act hi M6P inactive, Diaph inh CS inactive, PMI activator inactive and Diaph act CS inactive.
For S=c1[nH]nc(-c2cccnc2)n1/N=C/C=C/c1ccccc1 the results were G6PDH CS inactive, PMI act hi M6P inactive, Diaph inh CS 52, PMI activator inactive and Diaph act CS inactive.
Screening CC(=O)c1ccc2c(c1)C1C=CCC1C(c1ccncc1)N2 (centres undefined) returned G6PDH CS inactive, PMI act hi M6P inactive, Diaph inh CS inactive, PMI activator inactive and Diaph act CS inactive.
Screening Cc1cc(C(=O)NCC23CC4CC(CC(C4)C2)C3)c(C)o1 returned G6PDH CS inactive, PMI act hi M6P inactive, Diaph inh CS inactive, PMI activator inactive and Diaph act CS inactive.
Cc1cc(C)c2nc(NNC(=O)c3cc(=O)c4ccccc4o3)sc2c1 was read as G6PDH CS inactive, PMI act hi M6P inactive, Diaph inh CS 67.2, PMI activator inactive and Diaph act CS inactive.
`COc1cccc2c1NC(C(=O)O)C1CC=CC21` (centres undefined) gave G6PDH CS inactive, PMI act hi M6P inactive, Diaph inh CS 92.6, PMI activator inactive and Diaph act CS inactive.
For Cc1cccc(OCC(=O)N/N=C/c2ccc(N(C)C)cc2)c1 the results were G6PDH CS inactive, PMI act hi M6P inactive, Diaph inh CS 55.4, PMI activator inactive and Diaph act CS inactive.
`Cc1nc2ccc(NC(=S)NCc3ccccc3)cc2nc1C` gave G6PDH CS inactive, PMI act hi M6P inactive, Diaph inh CS inactive, PMI activator inactive and Diaph act CS inactive.
COC(=O)C(C(C)=O)C1=C/C(=N\S(=O)(=O)c2ccc(C)cc2)c2ccccc2C1=O (centres undefined) was read as G6PDH CS inactive, PMI act hi M6P inactive, Diaph inh CS inactive, PMI activator inactive and Diaph act CS inactive.
CCOC(=O)C1CCN(S(=O)(=O)Cc2ccccc2)CC1 was read as G6PDH CS 51, PMI act hi M6P inactive, Diaph inh CS inactive, PMI activator inactive and Diaph act CS inactive.
Screening CC12CCC(C(=O)N(CSC(=S)N/N=C\c3ccccc3)C1=O)C2(C)C (centres undefined) returned G6PDH CS inactive, PMI act hi M6P inactive, Diaph inh CS 58, PMI activator inactive and Diaph act CS inactive.
`CCN(CC)C(=O)Cn1cc(S(=O)(=O)CC(=O)NC2CCCCC2)c2ccccc21` gave G6PDH CS inactive, PMI act hi M6P inactive, Diaph inh CS inactive, PMI activator inactive and Diaph act CS inactive.
Screening O=C(Nc1ccc2nc(-c3ccco3)c(-c3ccco3)nc2c1)N1CCCCCC1 returned G6PDH CS inactive, PMI act hi M6P inactive, Diaph inh CS 94, PMI activator inactive and Diaph act CS inactive.
N#Cc1cc2cc3c(cc2nc1SCC(=O)OC1CCCCC1)OCO3 was read as G6PDH CS inactive, PMI act hi M6P inactive, Diaph inh CS inactive, PMI activator inactive and Diaph act CS inactive.
`COc1ccc(CCNC(=O)CC2Nc3ccccc3NC2=O)cc1` (centres undefined) gave G6PDH CS inactive, PMI act hi M6P inactive, Diaph inh CS inactive, PMI activator inactive and Diaph act CS inactive.
CCN(CC)C(=O)CSc1nnnn1-c1ccc(F)c(Cl)c1 was read as G6PDH CS inactive, PMI act hi M6P inactive, Diaph inh CS inactive, PMI activator inactive and Diaph act CS inactive.
`O=[N+]([O-])c1cc(/C=N/n2c(-c3cccnc3)n[nH]c2=S)ccc1Cl` gave G6PDH CS inactive, PMI act hi M6P inactive, Diaph inh CS 51, PMI activator inactive and Diaph act CS inactive.
